High-throughput results as filed in PubChem.
E-selectin induc = E-selectin induction on HUVECs; HUVEC E-selectin immunofluorescence imaging; normalized: neutral wells 0, TNF-alpha wells 100; 260,000 compounds, 0.37% hits; activation, % at 7.58 µM; AID 686992; P16581;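 active means mean E-selectin-positive cell signal at least 10% of the positive control, reached in at least 60% of replicates, without over 20% cell loss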
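System: HUVEC / Compound: single concentration / Signal: immunofluorescence imaging / Read-out: percent E-selectin-positive cells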
miR-122 sensor = inhibitors of miR-122 in Huh7 cells; Huh7 miR-122 Renilla luciferase sensor, 48 h; neutral wells = 0, positive control = 100; activation (reporter increase), % at 12.5 µM; 340,000 compounds, 0.3% hits; AID 602342;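 active means mean replicate activation score at least 90 and every replicate individually at or above 90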;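 further: higher luciferase means less miR-122 activity so hits act as miR-122 inhibitors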
S100A4 inh HTS = S100A4-myosin IIA interaction inhibition. 360,000 compounds, 0.14% hits. inhibition, % at 10.7 µM. P26447. S100A4/TAMRA-MyoIIA peptide fluorescence polarization;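 active means mean inhibition of at least 70% across replicates, with every replicate also reaching that level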
Target sequence (P26447 whole entry, looked up): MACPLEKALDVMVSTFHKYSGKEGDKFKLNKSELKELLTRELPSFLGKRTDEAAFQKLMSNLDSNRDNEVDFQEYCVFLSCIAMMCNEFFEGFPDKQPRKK
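incubation = readout 5 min after mixing, signal stable up to 60 min | system = S100A4 monomer protein | buffer or medium = HEPES pH 7.2 with CaCl2, KCl, NaCl, DTT, Triton | benchmarks = neutral control DMSO, positive control TFP | also added = fluorescent myosin IIA peptide, 5 nM | compound dosing = one concentration per compound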
FGF22 binding = binders of recombinant human FGF22 by thermal shift | 340,000 compounds, 1.5% hits | AID 651658 | activity (Tm shift, normalised), % at 9.99 µM | Q9HCT0 | SYPRO orange fluorescence; percent of sucrose octasulfate shift, DMSO zero;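 active means mean Tm shift, scaled 0 neutral to 100 positive control, at about 1.3% or above, every replicate too, limit read from the data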
Target sequence (Q9HCT0 whole entry, looked up): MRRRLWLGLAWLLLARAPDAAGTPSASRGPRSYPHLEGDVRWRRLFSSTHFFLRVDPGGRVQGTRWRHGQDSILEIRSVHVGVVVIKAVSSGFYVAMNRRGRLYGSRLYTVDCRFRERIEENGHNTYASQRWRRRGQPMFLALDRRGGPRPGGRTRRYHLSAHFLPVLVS
SIRT5 inh = blocks human SIRT5 desuccinylation of peptide | inhibition, % at 15 µM | 330,000 compounds, 1.1% hits | Purified SirT5, succinyl-peptide AMC, trypsin-coupled fluorescence | Q9NXA8; in the data active means inhibition above about 15%
Target sequence (Q9NXA8 whole entry, looked up): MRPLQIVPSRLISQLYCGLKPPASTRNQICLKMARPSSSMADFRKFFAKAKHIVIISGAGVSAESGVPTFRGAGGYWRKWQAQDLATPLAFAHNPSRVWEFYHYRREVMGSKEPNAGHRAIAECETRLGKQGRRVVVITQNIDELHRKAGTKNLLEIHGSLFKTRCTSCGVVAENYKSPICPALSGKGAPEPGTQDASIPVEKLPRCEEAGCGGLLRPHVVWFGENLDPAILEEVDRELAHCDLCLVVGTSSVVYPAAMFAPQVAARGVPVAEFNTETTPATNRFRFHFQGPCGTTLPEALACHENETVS
Numbers stand for hits; ! = a repeat was not active; [ ] = remark or other dose. Only some compounds are listed: those with a hit (about 2.5% of all), similar ones and a draw of the others.

For CN1C(=O)c2cc(NC(=O)C3CCOCC3)ccc2OC[C@@H]2O[C@@H](CC(=O)NC3CCCC3)CC[C@H]21 the results were E-selectin induc inactive, miR-122 sensor inactive, S100A4 inh HTS inactive, FGF22 binding inactive and SIRT5 inh inactive.
C[C@H]1CN([C@@H](C)CO)S(=O)(=O)c2ccc(C#CC3CCCC3)cc2O[C@H]1CN(C)C(=O)Cc1ccccc1 was read as E-selectin induc inactive, miR-122 sensor inactive, S100A4 inh HTS inactive, FGF22 binding inactive and SIRT5 inh 16.8.
`CC(C)N(Cc1nc(-c2ccccc2)no1)C(=O)C(Cl)(Cl)Cl` gave S100A4 inh HTS inactive, FGF22 binding 43 and SIRT5 inh inactive.
CCCN1C[C@H](C)[C@H](OC)CN(C)C(=O)c2cc(NC(=O)c3cnccn3)ccc2OC[C@H]1C was read as E-selectin induc inactive, S100A4 inh HTS inactive, FGF22 binding inactive and SIRT5 inh inactive.
Screening COCC(=O)N(C)C[C@H]1Oc2ncc(Br)cc2C(=O)N([C@@H](C)CO)C[C@H]1C returned E-selectin induc inactive, miR-122 sensor inactive, S100A4 inh HTS inactive, FGF22 binding inactive and SIRT5 inh 17!.
`COc1ccccc1-c1ccc2c(c1)O[C@@H](CN(C)S(=O)(=O)c1ccc(F)cc1)[C@@H](C)CN([C@H](C)CO)S2(=O)=O` gave E-selectin induc inactive, miR-122 sensor inactive, S100A4 inh HTS inactive, FGF22 binding inactive and SIRT5 inh 20.
Screening O=C(CN1CCOCC1)N1CC[C@H]2[C@H](CO)Nc3ccc(-c4ccc(F)cc4)cc3[C@H]21 returned E-selectin induc inactive, miR-122 sensor inactive, S100A4 inh HTS inactive, FGF22 binding inactive and SIRT5 inh 34.4.
COC(=O)c1ccccc1S(=O)(=O)NC(=O)c1ccccc1 was read as miR-122 sensor inactive.
Screening O=C(C[C@H]1C[C@H]2c3cc(NC(=O)C4CCC4)ccc3O[C@H]2[C@H](CO)O1)NCc1ccccc1F returned E-selectin induc inactive, miR-122 sensor inactive, S100A4 inh HTS inactive, FGF22 binding inactive and SIRT5 inh inactive.
Screening CCCCOc1ccc(C(=O)N/C(=C/c2cccc([N+](=O)[O-])c2)C(=O)O)cc1 returned S100A4 inh HTS inactive, FGF22 binding 51.8 and SIRT5 inh inactive.
For O=C(Nc1ccc2sccc2c1)c1cccc(N2C(=O)CCC2=O)c1 the results were S100A4 inh HTS inactive, FGF22 binding 43.3 and SIRT5 inh inactive.
For CCN(CC)CCNS(=O)(=O)c1ccc(Cl)cc1 the results were miR-122 sensor inactive.
For CCN1C(=O)c2cccc3c(S(=O)(=O)Nc4ccccc4)ccc1c23 the results were miR-122 sensor 151.
CCCc1nn2c(=O)cc(CSCC(=O)Nc3ccc(C)cc3)nc2s1 was read as E-selectin induc inactive, miR-122 sensor inactive, S100A4 inh HTS inactive, FGF22 binding inactive and SIRT5 inh 36.
`Cc1ccccc1S(=O)(=O)N1CC(=O)N2[C@H](CO)[C@H](c3ccc(C#Cc4ccccc4)cc3)[C@@H]2C1` gave E-selectin induc inactive, S100A4 inh HTS inactive and SIRT5 inh inactive.
`COC(=O)C[C@@H]1C[C@H]2c3cc(NC(=O)Cc4ccncc4)ccc3O[C@H]2[C@H](CO)O1` gave E-selectin induc inactive, miR-122 sensor inactive, S100A4 inh HTS inactive, FGF22 binding inactive and SIRT5 inh 15.3.
`COc1ccc(/C=N/NC2=NS(=O)(=O)c3ccccc32)cc1` gave E-selectin induc inactive, miR-122 sensor inactive, S100A4 inh HTS inactive, FGF22 binding inactive and SIRT5 inh inactive.
For O=C1CCCS(=O)(=O)c2ccccc21 the results were E-selectin induc inactive, miR-122 sensor 172, S100A4 inh HTS inactive, FGF22 binding inactive and SIRT5 inh inactive.
Screening O=C(NCc1ccccc1F)C1CCC(=O)N(Cc2ccc(Cl)cc2)C1 (centres undefined) returned miR-122 sensor inactive, S100A4 inh HTS inactive, FGF22 binding inactive and SIRT5 inh inactive.
Screening CCC(=O)N1CC[C@@H]2[C@H]1c1cc(C#Cc3ccc(F)cc3)ccc1N[C@@H]2CO returned E-selectin induc inactive, miR-122 sensor inactive, S100A4 inh HTS inactive, FGF22 binding inactive and SIRT5 inh inactive.
Cc1cc(C)c2nc(N3C(=O)C(O)=C(C(=O)c4ccco4)C3c3ccc(O)cc3)sc2c1 (centres undefined) was read as miR-122 sensor inactive, S100A4 inh HTS inactive, FGF22 binding inactive and SIRT5 inh 17.4.
`Cn1nc(C(=O)NNC(=O)c2ccccc2F)c2ccccc2c1=O` gave S100A4 inh HTS inactive, FGF22 binding inactive and SIRT5 inh inactive.
`Cc1ccc(CN2CCN(Cc3cn(C(C)C)c4ccccc34)CC2CCO)o1` (centres undefined) gave miR-122 sensor inactive, S100A4 inh HTS inactive, FGF22 binding inactive and SIRT5 inh inactive.
Screening C/C=C/c1ccc2c(c1)O[C@@H](CN(C)Cc1ccccc1)[C@@H](C)CN([C@@H](C)CO)S2(=O)=O returned E-selectin induc inactive, miR-122 sensor inactive, S100A4 inh HTS inactive, FGF22 binding inactive and SIRT5 inh inactive.
Cc1c(NS(=O)(=O)c2ccc(Cl)c(C(=O)OCC(=O)NCc3ccco3)c2)c(=O)n(-c2ccccc2)n1C was read as E-selectin induc inactive, miR-122 sensor inactive, S100A4 inh HTS inactive, FGF22 binding 44 and SIRT5 inh inactive.
For C[C@H](CO)N1C[C@H](C)[C@H](CN(C)Cc2ccc(C(=O)Nc3ccccc3N)cc2)Oc2ccc(NS(=O)(=O)c3ccccc3)cc2CC1=O the results were E-selectin induc inactive, miR-122 sensor 145.2[16.7 µM], S100A4 inh HTS inactive, FGF22 binding inactive and SIRT5 inh inactive.
For Cc1[nH]c(C)c(S(=O)(=O)N2CCCCC2)c1C(=O)N1CCCC1 the results were E-selectin induc 85.3, miR-122 sensor inactive, S100A4 inh HTS inactive, FGF22 binding inactive and SIRT5 inh inactive.
For C[C@H]1CN([C@@H](C)CO)S(=O)(=O)c2ccc(C#Cc3ccccc3F)cc2O[C@H]1CN(C)CC1CC1 the results were E-selectin induc inactive, miR-122 sensor inactive, S100A4 inh HTS inactive, FGF22 binding inactive and SIRT5 inh inactive.
C[C@@H]1CN([C@H](C)CO)C(=O)c2cccc(NS(=O)(=O)c3cccs3)c2O[C@H]1CN(C)Cc1ccc(Cl)c(Cl)c1 was read as E-selectin induc 349, miR-122 sensor inactive, S100A4 inh HTS inactive, FGF22 binding inactive and SIRT5 inh inactive.
COc1ccc(NC(=O)N2CCCCN3[C@H](CO)[C@@H](c4ccc(-c5ccccc5F)cc4)[C@@H]3C2)cc1 was read as E-selectin induc inactive, miR-122 sensor inactive, S100A4 inh HTS inactive, FGF22 binding inactive and SIRT5 inh 18.3.
